Compound activity as filed in PubChem.
KLK5 inh: blocks human kallikrein 5 protease activity; Q9Y337; hit rate 0.59% among 210,000; inhibition, % at 5 µM; AID 873; recombinant hK5, fluorogenic AMC substrate cleavage;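 active = inhibition of 40% or more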;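 note: 0% = enzyme controls without compound and 100% = no-enzyme blanks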
Target sequence (Q9Y337 67-293 limits assumed): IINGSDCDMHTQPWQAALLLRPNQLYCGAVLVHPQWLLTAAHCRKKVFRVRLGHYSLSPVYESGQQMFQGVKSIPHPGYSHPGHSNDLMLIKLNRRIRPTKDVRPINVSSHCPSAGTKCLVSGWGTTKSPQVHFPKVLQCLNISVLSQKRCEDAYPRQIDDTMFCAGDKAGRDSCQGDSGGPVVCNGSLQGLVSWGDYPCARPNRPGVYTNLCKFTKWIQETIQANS
Thrombin inh: inhibitors of human thrombin; hit rate 0.26% among 220,000; P00734; alpha-thrombin, Boc-VPR-AMC fluorogenic substrate cleavage; inhibition, % at 5 µM; AID 1046;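 active = inhibition at or above 40%; inactive = inhibition below 40%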;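 note: 0% = enzyme with no compound and 100% = wells without enzyme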
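Material: human alpha-thrombin protein; Also added: Boc-VPR-AMC substrate, 15 µM final; Timing: enzyme reaction carried out at room temperature; Signal: fluorescence, ex 355 nm, em 460 nm; Measure: % inhibition of thrombin; Controls: enzyme without compound as high, wells lacking enzyme as low.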
m-calpain inh: inhibitors of pig calpain II. hit rate 0.37% among 220,000. AID 1236. inhibition, % at 16 µM. purified calpain II, fluorogenic peptide substrate, 30 min;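 active = inhibition above about 50%, limit read from the data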
FXIIa inh: blocks human coagulation factor XIIa protease activity | P00748 | purified FXIIa, Boc-QGR-AMC fluorogenic substrate, 2 h | inhibition, % at 5 µM | hit rate 0.3% among 220,000; in the data active = inhibition above about 40%;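 note: 0% = enzyme with no compound and 100% = blank without enzyme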
FXIa inh 1536: factor XIa (human) inhibition | inhibition, % at 5 µM | P03951 | AID 798 | purified FXIa, Boc-Glu-Ala-Arg-AMC fluorogenic substrate | hit rate 0.14% among 220,000;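 active = inhibition of at least 40%; inactive = inhibition below 40%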;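 note: fluorescence of freed AMC excited at 355 nm; 0% = enzyme without compound and 100% = no enzyme blank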
* = called active by the depositor; i = inactive; . = no result shown. In the library only some 1.4% were active in any assay of this set; here they are far more common.

SMILES	KLK5 inh	Thrombin inh	m-calpain inh	FXIIa inh	FXIa inh 1536
Cc1cc(C(=O)COC(=O)c2ccc[nH]c2=O)c(C)n1CCc1ccc(F)cc1	44*	.	22	29	24
C#CC(CC)(CC)NC(=O)Nc1ccccc1C(=O)OC	4	2	-42	1	-6
O=C(COc1ccc(S(=O)(=O)Nc2ccccc2)cc1)NCc1ccncc1	-11	2	11	0	-5
COc1ccc(C(=O)Cn2c(NCCO)nc3ccccc32)cc1OC	-8	2	0	12	6
Cc1ccc(CNC(=O)CSc2nc3ccsc3c(=O)n2NC(=O)c2ccccc2)cc1	-3	-7	3	1	-2
Cc1c(Br)c([N+](=O)[O-])nn1CCCC(=O)NC(C)c1ccccc1 (configuration not stated)	-12	4	-1	8	-1
Cn1c(=O)n(C)c2cc([N+](=O)[O-])c(N3CCN(S(C)(=O)=O)CC3)cc21	-21	0	10	14	4
O=C1C2CCCCC2C(=O)N1c1ccc(NC2CCCCC2)c([N+](=O)[O-])c1 (configuration not stated)	-21	-4	61*	6	-2
CCOc1cc2c(C#N)c(N3CCOCC3)nc(N)c2c(N)n1	110*	2	i	0	-3
O=Cc1cn(-c2ccc(F)cc2)c2ccccc12	42*	21	24	14	18
COc1ccc(S(=O)(=O)N(C)CC(=O)Nc2ccc(C(F)(F)F)cc2)cc1Cl	-1	-5	-14	-3	-6
COc1cccc(CN2CCNC(=O)C2CC(=O)N(C)Cc2cnccn2)c1OC (configuration not stated)	-5	-8	-5	4	0
CCOCCCn1cnc2c(c1=O)c1nc3ccccc3nc1n2-c1ccccc1	22	21	-486	54*	13
COc1ccc(S(=O)(=O)N2CCC(NC(=O)OCc3c(Cl)cccc3Cl)CC2)cc1	-12	11	65*	5	-11
CC(=O)c1ccc(S(=O)(=O)Nc2ccc(-c3cn4c(n3)SCC4)cc2)cc1	4	42*	-276	5	0
CCC1Cc2c(nc(N)c3c(N)nc(N4CCOCC4)c(C#N)c23)O1 (configuration not stated)	0	-4	-472	.	-1
COc1ccc(S(=O)(=O)CCC(=O)Nc2cc(C)ccc2OC)cc1	.	9	-24	17	1
Cc1cc(NC(=O)COc2ccccc2C)no1	2	-6	-31	12	-1
Cc1ccc(CCC(=O)Nc2ncc(Cc3cccc(Cl)c3Cl)s2)o1	-4	-5	19	19	24
Cc1ccc2cc(CN(C(=O)c3cccs3)c3ccccc3)c(=O)[nH]c2c1	62*	18	9	74*	25
CCNC(=S)N1CCC(NC(=O)c2ccco2)CC1	-2	2	-10	5	-1
Cc1ccc(-c2ccc([C@H]3[C@@H]4C=CCC[C@@]4(C)C(=O)N3Cc3ccccc3)c(F)c2)cc1	3	-2	66*	13	3
N#Cc1ccc(NC(=O)COC(=O)CSc2nnc(-c3ccc(Cl)cc3)o2)cc1	-2	-7	16	0	-5
COc1cccc(CNC(=O)CCC2CCCN(C(=O)c3cc4ccccc4o3)C2)c1 (configuration not stated)	.	-5	22	4	0
O=C(O)c1ccccc1C(=O)NCc1cccnc1	7	2	9	15	1
SMILES	KLK5 inh	Thrombin inh	m-calpain inh	FXIIa inh	FXIa inh 1536
COc1ccc(C(=O)N2c3cc4c(cc3C(C)=CC2(C)C)OCO4)cc1	-15	-1	52*	13	1
CC1CCN(S(=O)(=O)c2ccc3c(c2)c(=O)c(C(=O)NCc2ccco2)cn3C)CC1	-8	15	-51	9	-2
S=C(NCCN1CCOCC1)Nc1ccc(Cl)cc1	47*	20	15	14	20
COc1cccc(C(=O)Nc2cccc(-c3nnc(-c4ccco4)o3)c2)c1	-1	1	56*	12	0
Cc1ccc2nc(NC(=O)CN(C)S(=O)(=O)c3cccc4nsnc34)sc2c1	34	20	53*	7	7
CCOc1ccc(NC(=O)CCN2CCN(S(=O)(=O)c3ccc(Cl)cc3)CC2)cc1	55*	28	-1	21	-3
Cc1cccc(/N=C/c2c(O)[nH]c3ccccc23)n1	15	8	5	14	9
COc1ccccc1N(CC(=O)NCCSc1ccc(Cl)cc1)S(C)(=O)=O	-4	-2	-17	5	-4
CC(C)(C)C(=O)COC(=O)CNC(=O)c1ccc(Oc2ccccc2)cc1	44*	5	19	34	1
Cc1ccc(S(=O)(=O)/N=C/N(C)C)cc1	-26	-10	2	7	7
O=C(Cn1c(CO)nc2ccccc21)Nc1cc(C(F)(F)F)ccc1N1CCOCC1	-20	4	-32	13	-8
Cc1nc(SCc2ccccc2)c2ccsc2n1	56*	20	22	57*	29
COc1ccccc1NC(=S)N(Cc1ccco1)Cc1cc2cc(C)ccc2[nH]c1=O	38	48*	22	16	14
CC(=O)N(Cc1c(C)nn(-c2ccccc2)c1Cl)c1ccc(Cl)cc1	11	-4	-1	9	-6
Cc1ccc(NC(=O)ON=C2CCCC2)cc1	44*	32	19	20	9
O=C(CSc1nc2nc[nH]c2c(=O)[nH]1)NC1CCCCC1	-20	46*	-21	-2	-11
Cc1c(C(=O)N(Cc2ccccc2)Cc2cccs2)cnn1-c1ccc(Cl)cc1	44*	9	47	107*	21
CNc1ccc(C2(O)C(=O)c3ccccc3C2=O)cc1	-12	-5	4	17	8
COc1ccc(NCC(=O)Nc2cc(S(=O)(=O)N3CCOCC3)ccc2N2CCOCC2)c(OC)c1	24	17	15	35	42*
COc1cccc(NC(=S)N2CCN(Cc3ccccc3)CC2)c1	-25	-5	-4	-1	-6
Cc1cc(C)nc(Nc2ccccc2Br)n1	59*	45*	9	20	20
COc1ccc(CN(C)C(=S)Nc2ccc(Cl)cc2)cc1	30	-1	30	42*	27
CCn1c(SCC(N)=O)nnc1C(C)C	-1	97*	-27	8	-2
CCC(CC)c1nnc(NC(=O)Oc2ccccc2)s1	2	2	28	43*	30
COC(=O)c1ccc(CNC(=O)COC(=O)c2cc(Cl)nc(Cl)c2)cc1	-6	.	7	5	-2
CC(=O)Oc1ccc(N(C(C)=O)S(=O)(=O)c2cccs2)c2ccccc12	-10	4	-62	10	-4
CC(C)N(C(=O)CSc1nnc(-c2ccc3c(c2)OCO3)n1C)C(C)C	7	6	30	8	2
C=CCc1cccc(/C=N/NC(=O)CCCNc2ccc(C)cc2)c1O	47*	20	21	5	8
CC(c1cccs1)N(C(=O)Nc1ccccc1)C1CCCCC1 (configuration not stated)	-8	1	-6	8	1
